Assay results: ChEMBL document CHEMBL1132286, “Design, synthesis, and dopamine receptor modulating activity of spiro bicyclic peptidomimetics of L-prolyl-L-leucyl-glycinamide” (J Med Chem, 1999)
Where “and” joins values, the source holds several entries; their conditions need not be identical. Equal entries are not always repeated. Peptide text beside a SMILES is read from it.

Columns and labels:
[1] = target: T1, D(2) dopamine receptor (Homo sapiens, UniProt P14416); assay: Percent of Dopamine receptor D2 in low affinity state for the compound in presence of Gpp(NH)p (pretreatment with 100 nM of compound).
Summary of the method: (§1)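 D2 receptor binding: [3H]spiroperidol displaced by the agonist N-propylnorapomorphine, run without or with Gpp(NH)p (100 μM). The assay was done either with 100 nM test-compound pretreatment or untreated as its control. High- and low-affinity dissociation constants (KH, KL) and receptor fractions (RH, RL, RH/RL) are reported. Values are mean ± SEM of 3–4 separate experiments, each done in duplicate or triplicate.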

[2] = target: T1, D(2) dopamine receptor; assay: Ratio of the high affinity state over low affinity state of dopamine D2 receptor in the absence of Gpp(NH)p.; summary of the method: as §1
[3] = target: T1, D(2) dopamine receptor; assay: Percent of Dopamine receptor D2 in low affinity state for the compound in absence of Gpp(NH)p (pretreatment with 100 nM of compound).; summary of the method: as §1
[4] = target: T1, D(2) dopamine receptor; assay: Inhibitor constant of compound for high affinity component of [3H]spiroperidol/N-propylnorapomorphine binding to Dopamine receptor D2 in absence of Gpp(NH)p; summary of the method: as §1
[5] = target: T1, D(2) dopamine receptor; assay: Inhibitor constant of compound for high affinity component of [3H]spiroperidol/N-propylnorapomorphine binding to Dopamine receptor D2 in presence of Gpp(NH)p; summary of the method: as §1
[6] = target: T1, D(2) dopamine receptor; assay: Percent of Dopamine receptor D2 in low affinity state for the compound in presence of Gpp(NH)p; summary of the method: as §1
[7] = target: T1, D(2) dopamine receptor; assay: Inhibitor constant of compound for low affinity component of [3H]spiroperidol/N-propylnorapomorphine binding to Dopamine receptor D2 in absence of Gpp(NH)p; summary of the method: as §1
[8] = target: T1, D(2) dopamine receptor; assay: Percent of Dopamine receptor D2 in high affinity state for the compound in absence of Gpp(NH)p (pretreatment with 100 nM of compound).; summary of the method: as §1
[9] = target: T1, D(2) dopamine receptor; assay: Inhibitor constant of compound for low affinity component of [3H]spiroperidol/N-propylnorapomorphine binding to Dopamine receptor D2 in presence of Gpp(NH)p; summary of the method: as §1
[10] = target: T1, D(2) dopamine receptor; assay: Percent of Dopamine receptor D2 in low affinity state for the compound in absence of Gpp(NH)p; summary of the method: as §1
[11] = target: T1, D(2) dopamine receptor; assay: Percent of Dopamine receptor D2 in high affinity state for the compound in absence of Gpp(NH)p; summary of the method: as §1
[12] = target: T1, D(2) dopamine receptor; assay: Inhibitor constant of compound for high affinity component of [3H]spiroperidol/N-propylnorapomorphine binding to Dopamine receptor D2 in presence of Gpp(NH)p (pretreatment with 100 nM of compound); summary of the method: as §1
[13] = target: T1, D(2) dopamine receptor; assay: Inhibitor constant of compound for high affinity component of [3H]spiroperidol/N-propylnorapomorphine binding to Dopamine receptor D2 in absence of Gpp(NH)p (pretreatment with 100 nM of compound); summary of the method: as §1
[14] = tested on: Rattus norvegicus; assay: Percent increase in apomorphine induced rotational behavior in the 6-hydroxydopamine lesioned rat model of hemiparkinsonism by 0.001 mg/Kg of compound given intraperitoneally; type: functional
Summary of the method: (§2)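 Rats with a unilateral 6-hydroxydopamine lesion of the substantia nigra received the test compound ip (0.00001–1 mg/kg) together with apomorphine (0.25 mg/kg, ip), n = 4. Contralateral rotations were counted over 10 min and expressed as percent change from the control rotational response, mean ± SEM.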

[15] = target: T1, D(2) dopamine receptor; assay: Ratio of the high affinity state over low affinity state of dopamine D2 receptor in the presence of Gpp(NH)p.; summary of the method: as §1
[16] = target: T1, D(2) dopamine receptor; assay: Ratio of the high affinity state over low affinity state of dopamine D2 receptor in the presence of Gpp(NH)p. (pretreatment with 100 nM of compound).; summary of the method: as §1
[17] = target: T1, D(2) dopamine receptor; assay: Percent of Dopamine receptor D2 in high affinity state for the compound in presence of Gpp(NH)p; summary of the method: as §1
[18] = target: T1, D(2) dopamine receptor; assay: Ratio of the high affinity state over low affinity state of dopamine D2 receptor in the absence of Gpp(NH)p. (pretreatment with 100 nM of compound).; summary of the method: as §1
[19] = target: T1, D(2) dopamine receptor; assay: Inhibitor constant of compound for low affinity component of [3H]spiroperidol/N-propylnorapomorphine binding to Dopamine receptor D2 in absence of Gpp(NH)p (pretreatment with 100 nM of compound); summary of the method: as §1
[20] = target: T1, D(2) dopamine receptor; assay: Percent of Dopamine receptor D2 in high affinity state for the compound in presence of Gpp(NH)p (pretreatment with 100 nM of compound).; summary of the method: as §1
[21] = tested on: Rattus norvegicus; assay: Percent increase in apomorphine induced rotational behavior in the 6-hydroxydopamine lesioned rat model of hemiparkinsonism by 0.01 mg/Kg of compound given intraperitoneally; type: functional; summary of the method: as §2

T1 sequence (P14416 whole entry): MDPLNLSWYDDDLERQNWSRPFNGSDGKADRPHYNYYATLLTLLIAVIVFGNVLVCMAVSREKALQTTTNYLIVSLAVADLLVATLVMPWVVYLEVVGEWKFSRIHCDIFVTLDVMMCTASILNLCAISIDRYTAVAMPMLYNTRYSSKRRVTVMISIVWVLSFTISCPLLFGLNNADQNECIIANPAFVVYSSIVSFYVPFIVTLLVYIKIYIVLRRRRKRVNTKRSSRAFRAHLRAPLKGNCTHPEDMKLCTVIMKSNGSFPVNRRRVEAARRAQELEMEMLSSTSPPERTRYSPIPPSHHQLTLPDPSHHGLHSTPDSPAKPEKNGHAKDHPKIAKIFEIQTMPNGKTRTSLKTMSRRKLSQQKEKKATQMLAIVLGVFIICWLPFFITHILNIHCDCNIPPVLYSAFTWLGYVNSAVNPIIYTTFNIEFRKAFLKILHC

Row | RL [1] [%] | RH/RL [2] | RL [3] [%] | Ki [4] [nM] | Ki [5] [nM] | RL [6] [%] | Ki [7] [nM] | RH [8] [%] | Ki [9] | RL [10] [%] | RH [11] [%] | Ki [12] [nM] | Ki [13] [nM] | RH/RL [15] | RH/RL [16] | RH [17] [%] | RH/RL [18] | Ki [19] [nM] | RH [20] [%] | SMILES | also measured
1 | 45 | 1.13 | 32 | 0.067 | 0.196 | 83 | 190 | 68 | 260 nM and 211 nM | 47 | 53 | 0.09 | 0.05 | 0.2 | 1.22 | 17 | 2.12 | 188 | 55 | NC(=O)[C@H]1CS[C@@H]2CC[C@]3(CCCN3C(=O)[C@@H]3CCCN3)C(=O)N12 | Activity [14]: 88%
2 | 72 | 0.96 | 41 | 0.09 | 0.13 | 82 | 73.2 | 61 | 60 nM and 78 nM | 51 | 49 | 0.06 | 0.04 | 0.23 | 0.44 | 19 | 1.48 | 60.1 | 32 | CC(C)C[C@H](NC(=O)[C@@H]1CCCN1)C(=O)NCC(N)=O (H-Pro-Leu-Gly-NH2) | –
3 | 47 | 1.08 | 36 | 0.071 | 0.122 | 85 | 196 | 64 | 246 nM and 202 nM | 48 | 52 | 0.064 | 0.031 | 0.17 | 1.12 | 15 | 1.77 | 168 | 53 | NC(=O)C1CCS[C@@H]2C[C@]3(CCCN3C(=O)[C@@H]3CCCN3)C(=O)N12 (some centres undefined) | Activity [21]: 95%
